Here are results for 12 compounds from ChEMBL document CHEMBL1773046, “Isoprenylated flavonoids and adipogenesis-promoting constituents from Morus nigra” (2011).

Assay [1] has as its system 3T3-L1. As to the kind of experiment: Induction of mouse 3T3L1 cell differentiation assessed as increase in accumulation of intracellular lipid droplet at 25 uM by Oil red O staining. In kind it is functional, cell-based. A digest of the protocol:
(§1)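 Following 8-day differentiation with compound applied from induction (insulin/dexamethasone/IBMX, then insulin maintenance), intracellular lipid droplets visualized by Oil Red O staining and photographed.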

For assay [2], the system named is 3T3-L1. As to the kind of experiment: Induction of GLUT4 gene expression in mouse 3T3L1 cells assessed as increase in GLUT4 protein level at 12.5 uM by Western blot analysis. In kind it is functional, cell-based. Summed up: (§2)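 3T3-L1 cells grown in DMEM/10% NCS at 37 °C, 5% CO2. Two days post-confluence, differentiation induced with 2 μg/mL insulin, 1 μM dexamethasone and 0.125 mM IBMX in 10% FBS/DMEM, then kept in 10% FBS/DMEM plus 2 μg/mL insulin. Compound added at induction and left 8 days. Cells then harvested for target protein (RIPA lysate, immunoblot) or mRNA (TRIzol RNA, RT-qPCR).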
In general terms: A western blot detects proteins with antibodies after separation by electrophoresis.

Assay [3] concerns 3T3-L1. As to the kind of experiment: Induction of GLUT4 gene expression in mouse 3T3L1 cells assessed as increase in mRNA level at 10 uM by qRT-PCR analysis. In kind it is functional, cell-based. Summed up:
as §2

Assay [4] relates to 3T3-L1. Put plainly: Induction of adipogenesis in mouse 3T3L1 cells assessed as increase in triglyceride level at 25 uM after 8 days relative to control. In kind it is functional. A digest of the protocol:
(§3)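 Differentiation protocol: confluent 3T3-L1 cells held 2 days, then induced with insulin (2 μg/mL), dexamethasone (1 μM) and IBMX (0.125 mM) in 10% FBS/DMEM, then maintained with insulin. Compound present from induction for 8 days. Cellular triglyceride quantified with an enzymatic kit and compared with untreated control.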

The subject of assay [5] is 3T3-L1. As to the kind of experiment: Induction of aP2 gene expression in mouse 3T3L1 cells assessed as increase in aP2 protein level at 6.25 uM by Western blot analysis. The format is functional, cell-based. A digest of the protocol:
as §2

For assay [6], the system named is 3T3-L1. As to the kind of experiment: Induction of adipogenesis in mouse 3T3L1 cells assessed as increase in triglyceride level at 12.5 uM after 8 days relative to control. The format is functional. Summed up: as §3
In assay [7] the test system is 3T3-L1. As to the kind of experiment: Induction of aP2 gene expression in mouse 3T3L1 cells assessed as increase in mRNA level at 10 uM by qRT-PCR analysis. The format is functional, cell-based. Summed up: as §2
Background: Quantitative PCR measures a nucleic acid by following its amplification.

In assay [8] the test system is 3T3-L1. Put plainly: Induction of aP2 gene expression in mouse 3T3L1 cells assessed as increase in aP2 protein level at 12.5 uM by Western blot analysis. In kind it is functional, cell-based. Summed up:
as §2

Assay [9] concerns 3T3-L1. Put plainly: Induction of adipogenesis in mouse 3T3L1 cells assessed as increase in triglyceride level at 50 uM after 8 days relative to control. In kind it is functional. Summed up: as §3
In assay [10] the test system is 3T3-L1. As to the kind of experiment: Induction of GLUT4 gene expression in mouse 3T3L1 cells assessed as increase in GLUT4 protein level at 6.25 uM by Western blot analysis. The format is functional, cell-based. Summed up:
as §2

In assay [11] the test system is 3T3-L1. Put plainly: Induction of adipogenesis in mouse 3T3L1 cells assessed as increase in triglyceride level at 1 uM after 8 days relative to control. The format is functional. A digest of the protocol:
as §3

The subject of assay [12] is 3T3-L1. As to the kind of experiment: Induction of mouse 3T3L1 cell differentiation assessed as increase in accumulation of intracellular lipid droplet at 1 uM by Oil red O staining. The format is functional, cell-based. Summed up:
as §1

SMILES strings stand for the structures. Activity calls are given as the source filed them. The rule behind the calls is not given here.

On to `C=C(C)C(O)CC/C(C)=C/CC/C(C)=C/C[C@@]12Oc3cc(O)cc(O)c3C(=O)[C@]1(O)Oc1cc(O)ccc12` (stereo partly specified), for which, in the assay with 3T3-L1 [1], the result was inactive.

Turning to `C=C(C)[C@@H]1Cc2c(cc(O)c3c2O[C@]2(CC=C(C)C)c4ccc(O)cc4O[C@]2(O)C3=O)O1`, the result with 3T3-L1 [1] was inactive.

Regarding `C=C(C)[C@H]1Cc2c(cc(O)c3c2O[C@]2(CC=C(C)C)c4ccc(O)cc4O[C@]2(O)C3=O)O1`, in the assay on 3T3-L1 [1], the outcome was inactive.

Take `CC(C)=CCC/C(C)=C/CC/C(C)=C/C[C@@]12Oc3cc(O)cc(O)c3C(=O)[C@]1(O)Oc1cc(O)ccc12`: the outcome in the assay with 3T3-L1 [1] was inactive.

For the compound `CC(C)=CC[C@]12Oc3cc4c(c(O)c3C(=O)[C@@]1(O)Oc1cc(O)ccc12)C[C@@H](C(C)(C)O)O4`, the result with 3T3-L1 [1] was inactive.

For `CC(C)=CC[C@]12Oc3cc4c(c(O)c3C(=O)[C@@]1(O)Oc1cc(O)ccc12)C[C@@H](O)C(C)(C)O4`, the outcome with 3T3-L1 [1] was inactive.

In the case of `CC(C)=CC[C@]12Oc3cc4c(c(O)c3C(=O)[C@@]1(O)Oc1cc(O)ccc12)C[C@H](C(C)(C)O)O4`, the result with 3T3-L1 [1] was inactive.

On to `CC(C)=CC[C@]12Oc3cc4c(c(O)c3C(=O)[C@@]1(O)Oc1cc(O)ccc12)C[C@H](O)C(C)(C)O4`, for which, in the assay on 3T3-L1 [1], the outcome was inactive.

As for `CC(C)=CCc1c(O)cc2oc(-c3ccc(O)cc3O)c(CC=C(C)C)c(=O)c2c1O`, in the assay with 3T3-L1 [1], the result was inactive.

Consider `CC(C)=CCc1c(-c2ccc(O)cc2O)oc2c3c(cc(O)c2c1=O)O[C@H](C)C3(C)C` [NIGRASIN H], for which the result in the assay with 3T3-L1 [2], in the assay on 3T3-L1 [3], in the assay on 3T3-L1 [5], with 3T3-L1 [7], with 3T3-L1 [8] and in the assay with 3T3-L1 [1] was Active. In the assay with 3T3-L1 [10], the outcome was Active. Moreover, the Activity is 143.94% in the assay on 3T3-L1 [4], 102.16% in the assay with 3T3-L1 [6] and 203.39% in the assay with 3T3-L1 [9].

As to `C=CC(C)(C)c1c(O)cc(O)c2c(=O)c(CC=C(C)C)c(-c3ccc(O)cc3O)oc12` [NIGRASIN I], the result in the assay on 3T3-L1 [2], in the assay on 3T3-L1 [3], in the assay on 3T3-L1 [5], in the assay with 3T3-L1 [7], in the assay with 3T3-L1 [8] and with 3T3-L1 [1] was Active. Further, in the assay on 3T3-L1 [10], the result was Active. Besides, the Activity is 317.18% in the assay with 3T3-L1 [4], 179.84% in the assay on 3T3-L1 [6] and 250.63% with 3T3-L1 [9].

Turning to `CN(CCOc1ccc(CC2SC(=O)NC2=O)cc1)c1ccccn1` (stereo unspecified) [ROSIGLITAZONE], the Activity in the assay on 3T3-L1 [11] was determined as 450.32%. For the same compound, the outcome with 3T3-L1 [12] was Active.
